Assay results taken from ChEMBL document CHEMBL3856249 (J Med Chem, 2016).

What was measured:
[1] = Metabolic stability in rat liver microsomes assessed as compound metabolized at 5 uM measured after 15 mins; type: ADME; settings: read-out: Drug metabolism
Method in brief: (§1)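 Human or rat liver microsomes incubated with compound at 5 μM for 15 min; read-out is % of parent metabolized; means of at least two experiments.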

[2] = Metabolic stability in human liver microsomes assessed as compound metabolized at 5 uM measured after 15 mins; type: ADME; settings: read-out: Drug metabolism; method in brief: as §1
[3] = Tmax in Sprague-Dawley rat at […], iv or 10 mg/kg, po; type: ADME, organism-based; settings: in vivo
[4] = Tmax in Beagle dog at 1 mg/kg, iv or 5 mg/kg, po; type: ADME, organism-based, Canis lupus familiaris; settings: in vivo
Method in brief: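 Male Beagle dogs given 5 mg/kg orally and 1 mg/kg intravenously, formulated in 20% HP-β-CD + HCl solution at pH 4. Tmax reported as mean ± SD of three animals.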

[5] = Dissociation constant, pKa of the compound; type: physicochemical
[6] = Ratio of drug level in brain to plasma of Swiss mouse at 10 mg/kg, sc measured after 1 hr; type: ADME, organism-based; settings: brain and plasma, read-out: BPR
Method in brief: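 Swiss mice, single 10 mg/kg s.c. dose in 20% HP-β-CD + HCl solution at pH 4; brain/plasma ratio taken 1 h post-dose.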

[7] = Oral bioavailability in Beagle dog at 5 mg/kg; type: ADME, organism-based, Canis lupus familiaris; settings: in vivo
Method in brief: (§2)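 Male Beagle dogs, 1 mg/kg i.v. and 5 mg/kg p.o., vehicle 20% HP-β-CD + HCl solution at pH 4; values are individual animals (two dogs) or mean of three animals ± SD.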

[8] = Lipophilicity, log P of the compound; type: physicochemical; settings: octanol/water
[9] = Cmax in Beagle dog at 1 mg/kg, iv or 5 mg/kg, po; type: ADME, organism-based, Canis lupus familiaris; settings: in vivo; method in brief: as §2
[10] = AUC (0 to infinity) in Beagle dog at 1 mg/kg, iv or 5 mg/kg, po; type: ADME, organism-based, Canis lupus familiaris; settings: in vivo; method in brief: as §2
[11] = Clearance in Sprague-Dawley rat at […], iv or 10 mg/kg, po; type: ADME, organism-based; settings: in vivo
[12] = Half life in Beagle dog at 1 mg/kg, iv or 5 mg/kg, po; type: ADME, organism-based, Canis lupus familiaris; settings: in vivo; method in brief: as §2
[13] = Apparent permeability across apical to basolateral side over basolateral to apical side in pig LLC-PK1 cells at 1 uM measured after 120 mins; type: ADME, cell-based, Sus scrofa
[14] = AUC (0 to infinity) in Sprague-Dawley rat at […], iv or 10 mg/kg, po; type: ADME, organism-based; settings: in vivo
[15] = Cmax in Sprague-Dawley rat at […], iv or 10 mg/kg, po; type: ADME, organism-based; settings: in vivo
[16] = Elimination half life in Sprague-Dawley rat at […], iv or 10 mg/kg, po; type: ADME, organism-based; settings: in vivo, read-out: beta t1/2 (converted)
[17] = Oral bioavailability in Sprague-Dawley rat at 10 mg/kg; type: ADME, organism-based; settings: in vivo
[18] = Clearance in Beagle dog at 1 mg/kg, iv or 5 mg/kg, po; type: ADME, organism-based, Canis lupus familiaris; settings: in vivo; method in brief: as §2

Compound	metabolised at […], 5 µM [1]	metabolised at […], 5 µM [2]	further results
Fc1ccccc1C1CCN(Cc2ccn3c(CC4CC4)nnc3c2C(F)(F)F)CC1	85%	8%	
CCCCn1ccc(N2CCC(c3ccccc3)CC2)c(Cl)c1=O [JNJ-40411813]	53%	23%	Tmax [3]: 30 min; Tmax [4]: 30 min; pKa [5]: < 2; Kp at 1 h [6]: 1; bioavailability [7]: 20%; logP [8]: 4.6; Cmax [9]: 373 ng/mL
FC(F)(F)c1c(CN2CCC(c3ccccc3Cl)CC2)ccn2c(CC3CC3)nnc12	90%	13%	
Fc1ccc(C2CCN(Cc3ccn4c(CC5CC5)nnc4c3C(F)(F)F)CC2)c(F)c1	9%	6%	
FC(F)(F)c1c(CN2CCCC(c3ccccc3)C2)ccn2c(CC3CC3)nnc12 (centres undefined)	98%	51%	
Fc1ccc([C@H]2CC[C@H](NCc3ccn4c(CC5CC5)nnc4c3C(F)(F)F)CC2)c(F)c1	34%	33%	
Fc1ccc(COC2CCN(Cc3ccn4c(CC5CC5)nnc4c3C(F)(F)F)CC2)c(F)c1	96%	67%	
CC1(c2ccccc2)CCCN(Cc2ccn3c(CC4CC4)nnc3c2C(F)(F)F)C1 (centres undefined)	99%	97%	
FC(F)(F)c1c(CN2CCC(c3ccccc3)(C(F)(F)F)CC2)ccn2c(CC3CC3)nnc12	98%	35%	
Fc1ccc(OC2CCN(Cc3ccn4c(CC5CC5)nnc4c3C(F)(F)F)CC2)c(F)c1	57%	25%	
Fc1ccc([C@H]2CC[C@@H](NCc3ccn4c(CC5CC5)nnc4c3C(F)(F)F)CC2)c(F)c1	84%	81%	
FC(F)(F)c1c(N2CCC(c3ccccc3)CC2)ccn2c(CC3CC3)nnc12	25%		Tmax [4]: 30 min; Kp at 1 h [6]: 1.4; AUC(0-inf) [10]: 531 to 957 ng·h/mL; clearance [11]: 31 to 37 mL/min/kg; half-life [12]: 66 to 108 min; bioavailability [7]: 18 to 33%; logP [8]: 4.4; Cmax [9]: 218 to 472 ng/mL; Papp at 2 h, 1 µM [13]: 12 ×10⁻⁶ cm/s
Fc1ccc(N2CCN(Cc3ccn4c(CC5CC5)nnc4c3C(F)(F)F)CC2)c(F)c1	29%	7%	AUC(0-inf) [14]: 11300 ng·h/mL; Tmax [3]: 300 min; Tmax [4]: 30 min; pKa [5]: 5; Kp at 1 h [6]: 2.1; AUC(0-inf) [10]: 3960 to 9860 ng·h/mL; clearance [11]: 16 mL/min/kg; Cmax [15]: 980 ng/mL; half-life [12]: 420 to 540 min; bioavailability [7]: 18 to 44%; logP [8]: 4.2; Cmax [9]: 459 to 1400 ng/mL; half-life [16]: 180 min; bioavailability [17]: 100%; clearance [18]: 4 to 6 mL/min/kg; Papp at 2 h, 1 µM [13]: 22 ×10⁻⁶ cm/s
Fc1ccc(N2CCCN(Cc3ccn4c(CC5CC5)nnc4c3C(F)(F)F)CC2)c(F)c1	99%	91%	
FC(F)(F)c1c(CN2CCN(c3ccc(Cl)cc3Cl)CC2)ccn2c(CC3CC3)nnc12	9%	1%	
FC(F)(F)c1c(CN2CCC(F)(c3ccccc3)CC2)ccn2c(CC3CC3)nnc12	78%	24%	
Fc1cccc(F)c1C1CCN(Cc2ccn3c(CC4CC4)nnc3c2C(F)(F)F)CC1	75%	5%	
Fc1cccc(F)c1N1CCN(Cc2ccn3c(CC4CC4)nnc3c2C(F)(F)F)CC1	99%	55%	
COC1(c2ccccc2)CCN(Cc2ccn3c(CC4CC4)nnc3c2C(F)(F)F)CC1	98%	69%	
